Shown are actives, neighbours in structure and some others; about 3.5% of the full set was active somewhere.
MrgX1 agonist = agonists of human MrgX1 receptor; MrgX1-HEK293 cells, Fluo-4 calcium fluorescence, agonist mode; hits give high values; B-score at 10 µM; 0.44% of 310,000 active; AID 588627;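 active means calcium response B-score plate-corrected fluorescence ratio at least 3 library SD, with starting fluorescence B-score inside 5 SD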
Target sequence (Q96LB2 whole entry, looked up): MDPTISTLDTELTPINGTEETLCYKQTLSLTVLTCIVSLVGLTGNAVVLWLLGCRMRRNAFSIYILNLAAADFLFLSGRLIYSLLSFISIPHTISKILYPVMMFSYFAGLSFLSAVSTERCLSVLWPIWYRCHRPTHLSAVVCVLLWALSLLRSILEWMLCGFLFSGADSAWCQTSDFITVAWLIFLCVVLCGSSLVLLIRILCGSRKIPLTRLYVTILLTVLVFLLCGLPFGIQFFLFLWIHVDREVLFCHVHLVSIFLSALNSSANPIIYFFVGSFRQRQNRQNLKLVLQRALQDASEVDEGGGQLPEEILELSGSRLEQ
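Test system: Stable human MrgX1 HEK293 cell line | Schedule: Overnight plating before 1 h dye loading | Read-out basis: Baseline-normalised fluorescence change ratio, B-scored | Detection: Kinetic calcium dye fluorescence, Fluo-4 NW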
MrgX1 allo act = human MrgX1 positive allosteric modulation, primary screen; Q96LB2; MrgX1-HEK293, Fluo-4 calcium flux, FDSS; hits give high values; B-score at 10 µM; 0.63% of 310,000 active; AID 588675;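 active means plate-corrected calcium response at least 3 library SD above typical, normal starting fluorescence, not activating the receptor alone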;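 further: compound read alongside a low EC10 to EC30 dose of BAM8-22 agonist; peak minus trough fluorescence over baseline measured at the second addition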
MrgX1 antagonist = human MrgX1 receptor antagonism, primary screen; 1.3% of 310,000 active; Q96LB2; B-score at 10 µM; MRGX1-HEK293 calcium flux, Fluo-4, BAM8-22 antagonism; hits give low values;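 active means calcium-response B-score plate-corrected more than 3 library SD below zero, starting fluorescence within 5 deviations, no agonist response on first addition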;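 further: peak minus trough fluorescence over baseline after final BAM8-22 challenge near maximal dose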
RGS4 act = potentiators or activators of RGS4. HEK293 M3R/inducible RGS4, carbachol calcium flux Fluo4; hits give low values. B-score at 10 µM. 0.92% of 310,000 active. AID 463111;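 active means B-score of the integrated calcium signal more than 4 SD below the library mean, with starting fluorescence not abnormally high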;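 further: negative B-score means reduced calcium response which marks RGS4 activation or potentiation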
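Material: Inducible-RGS4 HEK293 cells carrying M3 receptor; also added: carbachol at ECmax as muscarinic agonist stimulus; incubation: compound preincubation 20 min at room temperature before agonist; signal: Fluo4-AM (2 µM) calcium-flux fluorescence, kinetic read; measure: integrated calcium ratio converted to B score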
RGS4 inh = inhibitors of human RGS4. B-score at 10 µM. 0.45% of 310,000 active. P49798. AID 463165. HEK293 M3R/RGS4 inducible, Fluo-4 calcium flux; hits give high values; triggered by carbachol at its EC20;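 active means B-score, a plate-corrected calcium signal, over three deviations above library mean, with baseline fluorescence within five deviations of library mean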;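 further: RGS4 expression induced by doxycycline in cells with stable M3 receptor; B-score is computed from the integrated fluorescence ratio over baseline after carbachol; higher B-score means a larger calcium signal and so more RGS4 inhibition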
Target sequence (P49798 whole entry, looked up): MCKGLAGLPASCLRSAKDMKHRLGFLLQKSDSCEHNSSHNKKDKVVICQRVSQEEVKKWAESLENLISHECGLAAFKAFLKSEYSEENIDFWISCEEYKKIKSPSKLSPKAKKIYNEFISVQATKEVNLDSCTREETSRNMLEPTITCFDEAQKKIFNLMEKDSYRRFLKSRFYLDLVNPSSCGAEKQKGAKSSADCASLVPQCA
RGS4 inh valid = RGS4 inhibitor validation; HEK293 M3R/RGS4, carbachol calcium Fluo-4 fluorescence; carbachol added at its EC20; 0 = buffer wells, 100 = carbachol control; AID 492999; calcium response, % at 10 µM; 65% of 1,700 active; shares compounds with RGS4 inh;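 active means duplicate-averaged calcium response above the buffer-only control mean plus 5 SD of those controls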;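 further: integrated fluorescence ratio F max minus min over baseline F0; higher response in RGS4-induced cells means RGS4 inhibition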
M3R Ca ctr = checks RGS4 inhibitor effects in non-induced HEK293 M3R cells; shares compounds with RGS4 inh; carbachol calcium Fluo-4; submaximal (EC20) carbachol stimulus; buffer wells 0%, carbachol control wells 100%; activity (percent), % at 10 µM; 20% of 1,900 active; AID 493000; call rule not given here;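 further: RGS4 induction absent so cells express M3R without RGS4; higher means more calcium signal and flags a non-specific hit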
M3R basal Ca ctr = signal in non-induced cells without carbachol, RGS4 inhibitor counter-screen; shares compounds with RGS4 inh; HEK293 M3R/RGS4 non-induced, Fluo-4 calcium, no carbachol; normalised: buffer wells 0%, carbachol wells 100%; calcium response (agonist-mode artifact), % at 10 µM; 22% of 1,900 active; AID 493001;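 active means duplicate-averaged calcium rise in uninduced cells above buffer wells' mean plus 5 SD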
MrgX1 ag confirm = human MrgX1 agonism, re-confirmation screen | 78% of 600 active | activation, % at 10 µM | MrgX1-HEK293, Fluo-4 calcium fluorescence, FDSS | shares compounds with MrgX1 agonist;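 active means calcium signal rise, corrected for plate position, at least 3 library SD high, with starting brightness within 5 such deviations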
HEK293 Ca flux = MrgX1 antagonist counter-screen hit in parental HEK293 cells; 2% of 4,000 active; fluorescence ratio F(max-min)/F0 at 10 µM; Fluo-4 calcium fluorescence, FDSS; shares compounds with MrgX1 antagonist;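 active means duplicate-averaged calcium fluorescence ratio at least three times the standard deviation of buffer wells, a nonspecific response in parental cells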
HEK293 Ca counter = counter-screen for MrgX1 allosteric activators: effect in parental HEK293 cells | 0.4% of 4,000 active | shares compounds with MrgX1 antagonist | fluorescence ratio F(max-min)/F0 at 10 µM | AID 624114 | parental HEK293 calcium flux, Fluo-4 fluorescence ratio; hits give high values;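 active means calcium fluorescence ratio, averaged over duplicates, at least 3 SD of the buffer-well ratio, meaning a nonspecific response in receptor-free cells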;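 further: untransfected parental HEK293 lacking MrgX1 used as counterscreen for MrgX1 allosteric activators; fluorescence change taken during the second addition on a kinetic imager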
HEK293 Ca cntr2 = counter-screen for MrgX1 activators: effect in parental HEK293 cells; AID 624115; shares compounds with MrgX1 antagonist; 8.7% of 4,000 active; fluorescence ratio F(max-min)/F0 at 10 µM; Fluo-4 calcium fluorescence (FDSS); hits give high values;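 active means calcium fluorescence ratio at least three times the spread of buffer wells, meaning a non-specific response in parental cells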
Numbers stand for hits; n = inactive; x = no result shown.

SMILES	MrgX1 agonist	MrgX1 allo act	MrgX1 antagonist	RGS4 act	RGS4 inh	RGS4 inh valid	M3R Ca ctr	M3R basal Ca ctr	others
CCN(CC)c1ccc(/C=C/[N+](=O)[O-])cc1	n	n	n	n	10	29%	n	580%
CCC(C)N1C(=O)/C(=C/c2ccc3c(c2)CCN3CCCCl)C(=O)NC1=S (configuration not stated)	n	n	n	n	n	x	x	x
COc1ccc(-c2nn(CCC#N)cc2C(=O)Nc2ccccc2Br)cc1[N+](=O)[O-]	n	n	n	n	n	x	x	x
C=Cn1c(P(=S)(N2CCOCC2)N2CCOCC2)cc2c1CCCC2	66.1	n	n	n	n	x	x	x	MrgX1 ag confirm=n;HEK293 Ca flux=n;HEK293 Ca counter=n;HEK293 Ca cntr2=n
CCCN1CCc2cc(O)cc3c2[C@H]1Cc1ccc(O)c(O)c1-3	30.9	n	n	n	10.5	65.0%	n	n	MrgX1 ag confirm=n;HEK293 Ca flux=n;HEK293 Ca counter=n;HEK293 Ca cntr2=n
C[C@H]1OC[C@@H](C[N+](C)(C)C)O1	112	n	n	n	n	x	x	x	MrgX1 ag confirm=550%;HEK293 Ca flux=n;HEK293 Ca counter=n;HEK293 Ca cntr2=107
CCC1(OC(=O)c2ccccc2)CC(C)N(C)CC1C (configuration not stated)	n	n	n	n	n	x	x	x
COc1ccc(-n2c(O)c(/C=C3\C=Nc4ccc(Br)cc43)c(=O)[nH]c2=O)c(OC)c1	n	n	n	n	26.1	55.0%	n	326.5%
CCOC(=O)[C@@]12C(=O)C(=O)N[C@]1(c1ccccc1)C1OCCCC12 (some centres not stated)	n	n	n	n	n	x	x	x
Cn1cccc1/C=C1/C(=O)NC(=S)N(Cc2ccc(F)cc2)C1=O	n	7	n	n	7.2	n	n	n
CN1CCN(Cc2cn(C)c3ccccc23)CC1CCO (configuration not stated)	n	n	n	n	n	x	x	x
COC[C@]12CN(C)C3C4[C@H](OC)[C@H]1C3([C@@H](OC)C[C@H]2O)[C@@H]1C[C@@]2(O)[C@H](OC(=O)c3ccccc3)[C@@H]1[C@]4(OC(C)=O)[C@@H](O)[C@@H]2OC	n	n	n	n	n	x	x	x
CC(C)(O)[C@@H]1[C@H]2OC(=O)[C@@H]1[C@]1(O)C[C@H]3O[C@]34C(=O)O[C@H]2[C@]14C (tested in a mixture with another compound)	n	n	n	n	n	x	x	x
COc1ccc(N2C(=O)NC(=O)/C(=C\c3ccc([N+](=O)[O-])s3)C2=O)cc1	n	n	n	n	5.2	22%	n	n
COc1ccc(N2C(=O)NC(=O)/C(=C/c3ccc([N+](=O)[O-])s3)C2=O)cc1	n	n	n	n	6.1	16%	n	n
O=C(Nc1ccc(Cl)cc1)OC1CN2CCC1CC2 (configuration not stated)	n	n	n	n	n	x	x	x
CN(C)C(=O)Oc1ccc2c(c1)O/C(=C\c1cccc([N+](=O)[O-])c1)C2=O	n	n	n	n	n	x	x	x
CC1CN=C(Nc2ccccc2)S1 (configuration not stated)	n	n	n	n	n	x	x	x
Cc1cc(C)cc(N2C(=O)NC(=O)/C(=C\C=C\c3ccco3)C2=O)c1	n	n	n	n	23	59%	80%	36%

Assay outcomes: PubChem BioAssay, Johns Hopkins Ion Channel Center
